From ChEMBL document CHEMBL5678806, “NMS-P937, an orally available, specific small-molecule polo-like kinase 1 inhibitor with antitumor activity in solid and hematologic malignancies” (Mol Cancer Ther, 2012) come the findings set out here.

For orientation: IC50 means the concentration that gives 50% inhibition. What is called half-life is the time needed for the level to fall by half in the phase considered. The term AUC denotes the area under the concentration-time curve, a measure of exposure.

The target in data set [1] is Casein kinase 2 (Homo sapiens, UniProt P67870+P68400+P19784+Q8NEV1). Kind of data set: Inhibition of CK2 (unknown origin) in presence of [gamma-33P]ATP. The data set is classed as protein assay.
Data set [2] deals with SUD4. Kind of data set: Antiproliferative activity against human SU-DHL-4 cells assessed as inhibition of cell growth incubated for 72 hrs by cell-titer glo assay. It is filed as functional, cell-based. Particulars: SU-DHL-4, 72 h.
Data set [3] concerns A2780. The data set can be described thus: Induction of apoptosis in human A2780 cells assessed as PARP cleavage at 0.02 to 0.2 micromol/L incubated for 24 hrs by Western blotting analysis. Particulars: dose 0.02-0.2 µmol/L. It is filed as functional, cell-based.
In data set [4] the target is Fibroblast growth factor receptor 4 (Homo sapiens) (UniProt P22455). Kind of data set: Inhibition of N-terminal His6-tagged recombinant human FGFR4 (442 to 755 residues) expressed in baculovirus infected Sf21 cells assessed as residual activity at 1 uM relative to control.
Data set [5] is described as follows: Half-life in Beagle dog at 5 mg/kg, iv by LC-MS analysis. It is filed as ADME, organism-based, Canis lupus familiaris. Particulars: in vivo.
Data set [6] deals with NCI-H2228. The data set can be described thus: Antiproliferative activity against human NCI-H2228 cells assessed as inhibition of cell growth incubated for 72 hrs by cell-titer glo assay. Particulars: NCI-H2228, 72 h. It is filed as functional, cell-based. A digest of the protocol:
(§1)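 Cells from ATCC or ECACC, kept in supplier-recommended medium with 1% penicillin-streptomycin at 37°C, 5% CO₂. Seeded at 10,000–30,000/cm² (adherent) or 100,000/mL (nonadherent) in medium with 10% fetal calf serum. Dosed after 24 h in duplicate with serial dilutions. Viable cells read by CellTiter-Glo 72 h later. IC50 from sigmoidal fit. At least two independent experiments.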

The test system of data set [7] is SW948. Kind of data set: Antiproliferative activity against human SW948 cells assessed as inhibition of cell growth incubated for 72 hrs by cell-titer glo assay. The data set is classed as functional, cell-based. Particulars: SW948, 72 h.
Data set [8] has as its target Dual specificity mitogen-activated protein kinase kinase 6 (Homo sapiens) (UniProt P52564). Kind of data set: Inhibition of N-terminal maltose binding protein-tagged human MKK6 (4 to end residues) expressed in E. coli assessed as residual activity at 0.1 uM relative to control.
The nature of data set [9]: Antiproliferative activity against human Lovo/DX cells assessed as inhibition of cell growth incubated for 72 hrs by cell-titer glo assay. It is filed as functional, cell-based. Put shortly: (§2)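 Cells seeded at 10,000–30,000/cm² (adherent) or 100,000/mL (nonadherent) in medium with 10% fetal calf serum; after 24 h, treated in duplicate with serial dilutions for 72 h. Viable cell number read by CellTiter-Glo luminescence; IC50 from sigmoidal fit; at least two independent experiments.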

The target in data set [10] is Vascular endothelial growth factor receptor 3 (Homo sapiens, UniProt P35916). The data set can be described thus: Inhibition of VEGFR3 (unknown origin) in presence of [gamma-33P]ATP.
The nature of data set [11]: Inhibition of AUR1 (unknown origin) in presence of [gamma-33P]ATP. Also on record: species or system Homo sapiens.
In data set [12] the test system is HCC1395. The data set can be described thus: Antiproliferative activity against human HCC1395 cells assessed as inhibition of cell growth incubated for 72 hrs by cell-titer glo assay. It is filed as functional, cell-based. As to conditions: HCC1395, 72 h. Put shortly: as §2
A short description of data set [13]: AUC in nu/nu mouse at 10 mg/kg, iv by LC-MS analysis. The data set is classed as ADME, organism-based. As to conditions: in vivo.
For data set [14], the target named is Serine/threonine-protein kinase Nek3 (Homo sapiens) (UniProt P51956). The data set can be described thus: Inhibition of N-terminal 6His-tagged recombinant full length human NEK3 expressed in baculovirus infected Sf21 cells assessed as residual activity at 1 uM relative to control.
Data set [15] addresses Tyrosine-protein kinase Fer (Homo sapiens) (UniProt P16591). The data set can be described thus: Inhibition of N-terminal His6 tagged recombinant human Fer (541 to end residues) expressed in baculovirus infected Sf21 cells assessed as residual activity at 0.1 uM relative to control.
The target of data set [16] is MAP kinase-activated protein kinase 2 (Homo sapiens, UniProt P49137). Kind of data set: Inhibition of MAPKAPK2 (unknown origin) in presence of [gamma-33P]ATP.
Data set [17] has as its system RPMI-8226. The data set can be described thus: Antiproliferative activity against human RPMI-8226 cells assessed as inhibition of cell growth incubated for 72 hrs by cell-titer glo assay. It is filed as functional, cell-based. Particulars: RPMI-8226, 72 h. A digest of the protocol:
as §1

The target in data set [18] is Tyrosine-protein kinase BTK (Homo sapiens) (UniProt Q06187). Kind of data set: Inhibition of N-terminal His6-tagged recombinant full-length human BTK expressed in baculovirus infected Sf21 cells assessed as residual activity at 0.1 uM relative to control.
The test system of data set [19] is SU-DHL-1. Kind of data set: Antiproliferative activity against human SU-DHL-1 cells assessed as inhibition of cell growth incubated for 72 hrs by cell-titer glo assay. The data set is classed as functional, cell-based. As to conditions: SU-DHL-1, 72 h.
Data set [20] deals with RAC-alpha serine/threonine-protein kinase (Homo sapiens, UniProt P31749). The data set can be described thus: Inhibition of AKT1 (unknown origin) in presence of [gamma-33P]ATP.
Data set [21] deals with A2780. Kind of data set: Induction of cell cycle arrest in human A2780 cells assessed as accumulation of cells in G2/M phase by measuring Histone H3 phosphorylation on Ser10 incubated for 24 hrs by Western blotting analysis. The data set is classed as functional, cell-based. Particulars: dose 0.02-0.2 µmol/L. Put shortly:
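A2780 ovarian carcinoma cells treated 24 h with a range of concentrations, with DMSO and nocodazole controls. 20 µg protein extract separated by SDS-PAGE and immunoblotted with chemiluminescent detection. Probed for total and phospho-Thr210 PLK1, phospho-Ser10 histone H3, phospho-Thr199 NPM and phospho-Tyr15 CDK1. Total NPM, tubulin and total CDK1 served as loading controls.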
Background: In western blotting, separated proteins are transferred to a membrane and probed.

Data set [22] in a line: Volume of distribution at steady state in male cynomolgus monkey at 5 mg/kg, iv by LC-MS analysis. The data set is classed as ADME, organism-based, Macaca fascicularis. Particulars: in vivo, read-out: Vdss.
Data set [23] deals with Serine/threonine-protein kinase ULK3 (Homo sapiens) (UniProt Q6PHR2). Kind of data set: Inhibition of N-terminal 6His-tagged recombinant human full-length ULK3 expressed in baculovirus infected Sf21 cells assessed as residual activity at 0.1 uM relative to control.
Data set [24] concerns A2780. The data set can be described thus: Antiproliferative activity against human A2780 cells assessed as reduction in cell number at 0.5 to 1 uM incubated for 8 hrs followed by compound washout and measured after 24 to 48 hrs by cell titer glow assay. The data set is classed as functional, cell-based. As to conditions: dose 0.5-1 µM. Put shortly:
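A2780 cells exposed to 0.5 or 1 μmol/L for 8 hours, then compound withdrawn; cells replated and grown 24 and 48 hours in drug-free medium before assessing cell growth.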

Activity calls are given as the source filed them. Where only a bound is given, the exact number is not on record here.

Chain of RAC-alpha serine/threonine-protein kinase (P31749 whole entry): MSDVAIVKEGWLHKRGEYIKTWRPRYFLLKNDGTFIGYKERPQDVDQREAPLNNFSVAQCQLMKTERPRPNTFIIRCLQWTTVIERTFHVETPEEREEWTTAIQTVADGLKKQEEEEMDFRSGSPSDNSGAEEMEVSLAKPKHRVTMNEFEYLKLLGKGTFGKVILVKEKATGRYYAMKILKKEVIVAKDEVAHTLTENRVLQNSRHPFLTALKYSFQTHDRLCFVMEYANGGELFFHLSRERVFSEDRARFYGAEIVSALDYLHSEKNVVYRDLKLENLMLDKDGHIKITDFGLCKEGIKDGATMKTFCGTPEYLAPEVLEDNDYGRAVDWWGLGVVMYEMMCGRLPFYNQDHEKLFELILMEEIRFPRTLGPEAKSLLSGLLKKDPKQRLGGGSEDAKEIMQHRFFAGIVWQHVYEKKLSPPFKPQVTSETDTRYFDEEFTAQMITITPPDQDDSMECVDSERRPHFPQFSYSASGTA
Chain of Tyrosine-protein kinase Fer (Homo sapiens) (P16591 whole entry, looked up): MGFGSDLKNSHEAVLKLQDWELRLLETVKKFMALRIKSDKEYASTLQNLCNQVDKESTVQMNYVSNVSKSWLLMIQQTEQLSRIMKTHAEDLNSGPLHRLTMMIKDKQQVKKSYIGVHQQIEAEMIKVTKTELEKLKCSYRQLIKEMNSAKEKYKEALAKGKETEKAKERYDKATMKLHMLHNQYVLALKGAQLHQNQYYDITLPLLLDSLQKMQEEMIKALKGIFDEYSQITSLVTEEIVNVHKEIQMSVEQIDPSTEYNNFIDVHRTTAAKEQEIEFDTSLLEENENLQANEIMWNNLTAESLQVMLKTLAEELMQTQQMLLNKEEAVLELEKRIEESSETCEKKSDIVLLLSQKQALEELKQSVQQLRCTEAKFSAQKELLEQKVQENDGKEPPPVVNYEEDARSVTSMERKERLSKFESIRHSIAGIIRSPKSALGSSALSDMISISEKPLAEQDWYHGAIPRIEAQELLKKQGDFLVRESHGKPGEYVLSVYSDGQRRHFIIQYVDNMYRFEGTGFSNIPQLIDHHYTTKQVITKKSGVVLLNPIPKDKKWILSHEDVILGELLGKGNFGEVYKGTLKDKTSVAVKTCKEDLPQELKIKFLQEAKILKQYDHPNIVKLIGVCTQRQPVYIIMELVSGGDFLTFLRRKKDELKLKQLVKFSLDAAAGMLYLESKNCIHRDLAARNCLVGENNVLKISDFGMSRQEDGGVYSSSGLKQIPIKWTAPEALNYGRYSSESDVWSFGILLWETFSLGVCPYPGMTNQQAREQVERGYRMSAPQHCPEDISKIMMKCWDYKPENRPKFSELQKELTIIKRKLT
Chain of Vascular endothelial growth factor receptor 3 (P35916 whole entry): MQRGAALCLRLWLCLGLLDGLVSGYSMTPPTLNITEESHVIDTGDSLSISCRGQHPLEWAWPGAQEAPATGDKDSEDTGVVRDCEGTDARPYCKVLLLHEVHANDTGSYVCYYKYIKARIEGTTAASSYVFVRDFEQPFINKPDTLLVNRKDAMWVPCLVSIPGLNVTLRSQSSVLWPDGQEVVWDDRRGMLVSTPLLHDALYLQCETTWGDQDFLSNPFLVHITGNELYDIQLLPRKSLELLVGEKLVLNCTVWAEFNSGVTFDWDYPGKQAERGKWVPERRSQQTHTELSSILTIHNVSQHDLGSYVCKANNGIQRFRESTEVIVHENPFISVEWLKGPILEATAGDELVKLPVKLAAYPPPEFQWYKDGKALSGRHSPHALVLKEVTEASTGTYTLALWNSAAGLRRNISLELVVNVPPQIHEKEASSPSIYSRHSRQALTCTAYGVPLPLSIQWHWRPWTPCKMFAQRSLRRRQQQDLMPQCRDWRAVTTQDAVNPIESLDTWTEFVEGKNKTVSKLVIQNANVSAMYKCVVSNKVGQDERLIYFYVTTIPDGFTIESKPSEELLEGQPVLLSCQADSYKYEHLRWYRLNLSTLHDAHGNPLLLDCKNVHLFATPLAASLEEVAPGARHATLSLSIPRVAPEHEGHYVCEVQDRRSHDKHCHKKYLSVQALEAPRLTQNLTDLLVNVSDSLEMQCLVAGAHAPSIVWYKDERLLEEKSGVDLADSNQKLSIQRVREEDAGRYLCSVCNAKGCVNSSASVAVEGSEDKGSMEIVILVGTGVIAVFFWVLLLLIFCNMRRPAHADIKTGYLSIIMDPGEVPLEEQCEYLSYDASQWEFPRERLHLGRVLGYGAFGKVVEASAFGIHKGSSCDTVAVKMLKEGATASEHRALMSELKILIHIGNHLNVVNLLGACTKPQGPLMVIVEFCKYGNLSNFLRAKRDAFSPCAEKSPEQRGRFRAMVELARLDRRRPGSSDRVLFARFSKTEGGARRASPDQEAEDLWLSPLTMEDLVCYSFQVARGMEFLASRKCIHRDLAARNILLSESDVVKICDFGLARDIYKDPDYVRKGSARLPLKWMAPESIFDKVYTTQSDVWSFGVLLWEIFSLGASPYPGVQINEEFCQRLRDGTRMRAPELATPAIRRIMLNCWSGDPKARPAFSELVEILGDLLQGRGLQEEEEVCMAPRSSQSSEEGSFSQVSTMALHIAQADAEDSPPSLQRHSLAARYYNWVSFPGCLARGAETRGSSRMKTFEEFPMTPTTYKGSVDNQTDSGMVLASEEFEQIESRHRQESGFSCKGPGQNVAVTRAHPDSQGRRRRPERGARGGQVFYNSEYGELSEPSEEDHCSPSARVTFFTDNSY
Chain of Serine/threonine-protein kinase ULK3 (Homo sapiens) (Q6PHR2 whole entry): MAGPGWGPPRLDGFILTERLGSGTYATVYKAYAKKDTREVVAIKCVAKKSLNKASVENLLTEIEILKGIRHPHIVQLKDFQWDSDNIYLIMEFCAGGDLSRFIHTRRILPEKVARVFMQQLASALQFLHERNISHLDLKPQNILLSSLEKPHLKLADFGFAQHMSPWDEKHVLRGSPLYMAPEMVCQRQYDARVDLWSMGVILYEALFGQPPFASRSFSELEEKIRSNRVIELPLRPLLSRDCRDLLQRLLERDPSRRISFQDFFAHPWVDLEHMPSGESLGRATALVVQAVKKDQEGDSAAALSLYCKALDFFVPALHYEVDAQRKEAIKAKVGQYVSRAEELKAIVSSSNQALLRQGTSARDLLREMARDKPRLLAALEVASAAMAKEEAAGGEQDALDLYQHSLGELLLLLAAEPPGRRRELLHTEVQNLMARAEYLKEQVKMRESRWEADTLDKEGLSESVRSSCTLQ
Chain of Dual specificity mitogen-activated protein kinase kinase 6 (Homo sapiens) (P52564 whole entry): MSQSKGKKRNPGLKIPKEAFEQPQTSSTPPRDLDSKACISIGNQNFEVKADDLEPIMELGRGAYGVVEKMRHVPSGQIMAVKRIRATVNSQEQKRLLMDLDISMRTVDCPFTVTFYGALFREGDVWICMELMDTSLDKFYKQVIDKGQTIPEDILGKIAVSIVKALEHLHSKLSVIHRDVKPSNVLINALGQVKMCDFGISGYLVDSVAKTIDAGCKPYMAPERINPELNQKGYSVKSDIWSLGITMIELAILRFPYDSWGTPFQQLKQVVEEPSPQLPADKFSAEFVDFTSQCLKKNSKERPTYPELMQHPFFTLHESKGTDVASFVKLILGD
Chain of Fibroblast growth factor receptor 4 (Homo sapiens) (P22455 22-802 limits assumed): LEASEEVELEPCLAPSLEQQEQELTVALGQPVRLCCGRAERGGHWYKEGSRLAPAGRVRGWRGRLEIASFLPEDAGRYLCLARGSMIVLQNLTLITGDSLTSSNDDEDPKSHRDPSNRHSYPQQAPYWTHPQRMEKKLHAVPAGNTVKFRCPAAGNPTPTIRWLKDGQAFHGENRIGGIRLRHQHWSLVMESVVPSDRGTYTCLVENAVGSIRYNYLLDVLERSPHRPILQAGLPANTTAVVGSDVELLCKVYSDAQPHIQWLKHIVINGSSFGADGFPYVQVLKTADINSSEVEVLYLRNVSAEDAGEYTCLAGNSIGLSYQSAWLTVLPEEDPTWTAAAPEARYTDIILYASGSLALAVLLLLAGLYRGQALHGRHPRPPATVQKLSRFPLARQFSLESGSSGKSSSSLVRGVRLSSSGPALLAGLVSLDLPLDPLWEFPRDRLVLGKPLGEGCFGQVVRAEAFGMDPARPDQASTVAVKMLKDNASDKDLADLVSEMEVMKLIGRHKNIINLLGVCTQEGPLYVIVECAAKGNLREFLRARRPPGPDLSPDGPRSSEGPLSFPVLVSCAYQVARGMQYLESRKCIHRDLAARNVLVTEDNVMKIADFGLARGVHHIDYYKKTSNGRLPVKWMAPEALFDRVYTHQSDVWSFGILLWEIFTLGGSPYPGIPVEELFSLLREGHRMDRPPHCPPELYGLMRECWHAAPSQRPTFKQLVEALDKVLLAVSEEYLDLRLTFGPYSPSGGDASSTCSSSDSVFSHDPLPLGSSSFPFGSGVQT
Chain of MAP kinase-activated protein kinase 2 (P49137 whole entry): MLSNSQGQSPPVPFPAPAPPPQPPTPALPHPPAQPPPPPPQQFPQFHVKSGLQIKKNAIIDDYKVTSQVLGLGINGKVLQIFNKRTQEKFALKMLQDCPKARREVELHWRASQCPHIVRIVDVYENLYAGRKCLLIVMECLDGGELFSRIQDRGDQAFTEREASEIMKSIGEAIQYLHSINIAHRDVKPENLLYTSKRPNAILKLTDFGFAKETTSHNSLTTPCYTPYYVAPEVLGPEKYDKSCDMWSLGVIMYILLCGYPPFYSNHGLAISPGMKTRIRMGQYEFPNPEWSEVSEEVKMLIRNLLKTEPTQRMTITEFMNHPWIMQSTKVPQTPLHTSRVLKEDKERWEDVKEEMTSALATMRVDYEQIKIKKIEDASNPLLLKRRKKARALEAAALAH

Regarding `CN1CCN(c2ccc(OC(F)(F)F)c(Nc3ncc4c(n3)-c3c(c(C(N)=O)nn3CCO)CC4)c2)CC1` [ONVANSERTIB], the IC50 in data set [1] was 826 nM; in data set [2] it was 56 nM; in data set [6], 335 nM; in data set [7], 124 nM; in [9] it was 1720 nM; in data set [10] it was greater than 10000 nM. The concentration for half-maximal inhibition (IC50) in data set [11] is greater than 10000 nM; in [12] it was 49 nM; in data set [16], greater than 10000 nM; in [17] it was 128 nM; in [19], 96 nM; in [20], greater than 10000 nM. For the same molecule, the result in data set [3] and in data set [24] was Active. In addition, the Activity in [4] was 90%; in data set [8], 131%; in [14], 118%; in data set [15], 125%; in data set [18], 83%; in [21], “Dose-Dependent Effect”. Further, the Activity in [23] came out at 139%. In addition, the half-life in data set [5] was 3.9 h. Also, in data set [13], the AUC came out at 8.6 µM·h. In data set [22], the Vd was determined as 2.9 L/kg.
